Published values of several laboratories.
Compare with care: the assays were run in different laboratories.
EIF2AK1: Eukaryotic translation initiation factor 2-alpha kinase 1 (EIF2AK1, Homo sapiens, UniProt Q9BQI3)
Si: Sucrase-isomaltase, intestinal (Si, Rattus norvegicus, UniProt P23739)
BRD1 bromodomain: Bromodomain-containing protein 1, bromodomain (BRD1, Homo sapiens, UniProt O95696)
Abl2: Abl2 (Mus musculus, UniProt Q4JIM5)

| SMILES | target | assay | test system | conditions | measurement | value |
| --- | --- | --- | --- | --- | --- | --- |
| CCOCc1nc(O)c(-c2nnc(Cc3ccc(Cl)cn3)o2)c(O)c1-c1c(OC)cccc1OC | Apelin receptor (APLNR, Homo sapiens, UniProt P35414) | binding, radioligand |  |  | koff | 0.00075 s⁻¹ |
| Cc1ccc(C(=O)Nc2ccc(CN3CCN(C)CC3)c(C(F)(F)F)c2)cc1C#Cc1cnc2cccnn12 | Serine/threonine-protein kinase RIO2 (RIOK2, Homo sapiens, UniProt Q9BVS4) | enzyme activity, inhibitor |  | 23.5 nM | remaining activity | 88% |
| COc1cc(Cl)c(C(=O)N[C@@H](CN[C@H]2CC[C@@H](N)CC2)Cc2ccc(C#N)cc2)cc1-c1ccc(CN[C@H](C)c2ccc(C)cc2)o1 | EIF2AK1 | enzyme activity, inhibitor |  | 1 µM | remaining activity | 93% |
| O=c1c(O[C@@H]2O[C@H](CO)[C@@H](O)[C@H](O)[C@H]2O)c(-c2ccc(O)c(O)c2)oc2cc(O)cc(O)c12 | Si | enzyme activity, inhibitor |  | 100 µg/mL | inhibition | 54.6% |
| C=C(C)[C@@H]1CCC(C)=C[C@H]1c1c(O)cc(CCCCC)cc1O | Polyunsaturated fatty acid lipoxygenase ALOX12 (ALOX12, Homo sapiens, UniProt P18054) | enzyme activity in cells, inhibitor | PMNL | 10 µM | remaining activity | 131% |
| Cn1c2c(c3ccc(Cl)c(Cl)c31)C(C#N)C1(CCOCC1)NC2=O (stereo not shown) | Rhodopsin kinase GRK1 (GRK1, Homo sapiens, UniProt Q15835) | thermal stability, DSF |  | 10 µM | ΔTm | 0.4 °C |
| Cc1cnc(Nc2ccc(OCCN3CCCC3)cc2)nc1Nc1cccc(S(=O)(=O)NC(C)(C)C)c1 | BRD1 bromodomain | thermal stability, DSF |  | 10 µM | ΔTm | 0.51 °C |
| O=c1c(O[C@@H]2O[C@@H](CO)[C@H](O)[C@H]2O)c(-c2ccc(O)c(O)c2)oc2cc(O)cc(O)c12 | Si | enzyme activity, inhibitor |  | 100 µg/mL | inhibition | 52.4% |
| O=C(c1ccc(F)cc1)N(Cc1ccccc1)C1CCCCC1 | Estrogen receptor (ESR1, Homo sapiens, UniProt P03372) | cell-free assay |  | 10 µM | inhibition | 32% |
| O=C1OC[C@H]2OC(=O)c3cc(O)c(O)c(O)c3-c3c(O)c(O)c(O)c4c3C(=O)O[C@H]([C@H]3OC(=O)c5c-4c(O)c(O)c(O)c5[C@H]3O)[C@@H]2OC(=O)c2cc(O)c(O)c(O)c2-c2c1cc(O)c(O)c2O | Si | enzyme activity, inhibitor |  | 100 µg/mL | inhibition | 48.3% |
| Cc1ccc(Nc2nccc(N(C)c3ccc4c(C)n(C)nc4c3)n2)cc1S(N)(=O)=O | Abl2 | enzyme activity, inhibitor |  | 10 µM | inhibition | 76% |
| Nc1ncnc2occ(-c3ccc(NC(=O)Nc4cc(C(F)(F)F)ccc4F)cc3)c12 | Phosphatidylinositol 3-kinase catalytic subunit type 3 (PIK3C3, Homo sapiens, UniProt Q8NEB9) | cell-free assay |  | 20 µM | remaining signal | 73% |
| CC(C)(C)c1nc2c(s1)c1nc(N)ncc1c1ccc(NS(=O)(=O)c3c(F)cccc3F)c(F)c12 | EIF2AK1 | enzyme activity, inhibitor, radiometric |  | 1 µM | remaining activity | 69% |
| NS(=O)(=O)c1ccc(Nc2nc(-c3ccc(F)cc3)c3ccccc3n2)cc1 | BRD1 bromodomain | binding, competition with immobilised ligand |  | 1 µM | remaining binding | 2% |
| C[S+]([O-])c1ccc(-c2nc(-c3ccncc3)c(-c3ccc(F)cc3)[nH]2)cc1 (stereo not shown) | BRD1 bromodomain | thermal stability, DSF |  | 10 µM | ΔTm | -0.23 °C |
| CCCOc1ccc(OC)c(F)c1C(=O)c1ccc(C(=O)N[C@@H]2CNC[C@H]2NC(=O)c2ccc3[nH]ncc3c2)cc1 | Abl2 | enzyme activity, inhibitor |  | 10 µM | remaining activity | 87% |
